Measured values: ChEMBL document CHEMBL4680121, “Development of (4-methoxyphenyl)-1H-tetrazol-5-amine regioisomers as a new class of selective antitubercular agents” (Eur J Med Chem, 2020)
pIC50: −log10 of the molar value. Converted amounts (≈) assume the structure as drawn.

Tests used:
[1] = system: Mycobacterium tuberculosis; assay: Antitubercular activity against Mycobacterium tuberculosis Spec.192 assessed as inhibition of microbial growth by classical test tube method; format: functional
How it was run: (§1)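 Classical test-tube serial dilution in Youmans' modified Proskauer–Beck liquid medium with 10% bovine serum. Inoculum came from 14-day-old cultures. Compounds were given as DMSO solutions (stock 10 mg/ml), diluted geometrically in medium to 3.1–100 µg/ml, and incubated at 37 °C. MIC is the minimum concentration inhibiting growth relative to a no-compound control.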

[2] = system: Mycobacterium tuberculosis; assay: Antitubercular activity against Mycobacterium tuberculosis H37Rv ATCC 25618 assessed as inhibition of microbial growth incubated for 1 week by MABA method; format: functional; conditions: H37Rv ATCC 25618, 168 h, time 1 weeks
How it was run: (§2)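 Microplate Alamar Blue assay in Middlebrook 7H9 broth with 10% OADC. Inoculum from fresh LJ culture was adjusted to McFarland 1 and diluted 1:20. DMSO stocks were two-fold serially diluted to final 0.125–512 µg/ml, with growth and sterile controls. Plates ran 1 week at 37 °C, then Alamar blue was added for 24 h. MIC is the lowest concentration preventing the blue-to-pink change.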

Mycobacterium kansasii = assay: Antibacterial activity against Mycobacterium kansasii assessed as inhibition of microbial growth incubated for 1 week by MABA method; format: functional; conditions: 168 h, time 1 weeks
How it was run: (§3)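 Microplate Alamar Blue assay using two-fold serial microdilution in Middlebrook 7H9 broth with 10% OADC, compounds 0.125–512 µg/ml from DMSO stocks. Inoculum came from fresh LJ culture, was adjusted to McFarland 1 and diluted 1:20. Plates were incubated 1 week at 37 °C, Alamar blue was added and plates were re-incubated 24 h. MIC was the lowest concentration preventing the blue-to-pink change. Each plate carried growth and sterile controls.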

[3] = system: Mycobacterium tuberculosis; assay: Antitubercular activity against Mycobacterium tuberculosis Spec.192 assessed as inhibition of microbial growth incubated for 1 week by MABA method; format: functional; conditions: Mycobacterium tuberculosis, 192, 168 h; time 1 weeks; how it was run: as §2
Mycobacterium avium = assay: Antimycobacterial activity against Mycobacterium avium assessed as inhibition of microbial growth incubated for 1 week by MABA method; format: functional; conditions: 168 h, time 1 weeks; how it was run: as §2
[4] = system: Mycobacterium tuberculosis; assay: Antitubercular activity against Mycobacterium tuberculosis H37Rv ATCC 25618 assessed as inhibition of microbial growth by classical test tube method; format: functional; how it was run: as §1
[5] = system: Mycobacterium scrofulaceum; assay: Antibacterial activity against Mycobacterium scrofulaceum assessed as inhibition of microbial growth incubated for 1 week by MABA method; format: functional; conditions: 168 h, time 1 weeks; how it was run: as §3
Mycobacterium xenopi = assay: Antibacterial activity against Mycobacterium xenopi assessed as inhibition of microbial growth incubated for 1 week by MABA method; format: functional; conditions: 168 h, time 1 weeks; how it was run: as §3
[6] = system: Mycobacterium intracellulare; assay: Antimycobacterial activity against Mycobacterium intracellulare assessed as inhibition of microbial growth incubated for 1 week by MABA method; format: functional; conditions: 168 h, time 1 weeks; how it was run: as §3
[7] = system: Mycolicibacterium fortuitum; assay: Antibacterial activity against Mycobacterium fortuitum assessed as inhibition of microbial growth incubated for 1 week by MABA method; format: functional; conditions: 168 h, time 1 weeks; how it was run: as §3
Proteus vulgaris = assay: Antibacterial activity against Proteus vulgaris NCTC 4635 assessed as bacterial growth inhibition measured after 18 hrs by two-fold serial microdilution method; format: functional
How it was run: (§4)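 Two-fold serial broth microdilution in MH II medium following modified CLSI procedures. Compounds were dissolved in DMSO and diluted in medium to at most 1% solvent, tested from 0.03125 to 512 μg/ml. Final inoculum 10^6 CFU/ml. MIC was taken as the lowest concentration with no visible growth after 18 h at 35 °C.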

[8] = system: Staphylococcus epidermidis; assay: Antibacterial activity against Staphylococcus epidermidis ATCC 12228 assessed as bacterial growth inhibition measured after 18 hrs by two-fold serial microdilution method; format: functional; how it was run: as §4
Pseudomonas aeruginosa [9] = assay: Antibacterial activity against Pseudomonas aeruginosa PAO1 assessed as bacterial growth inhibition measured after 18 hrs by two-fold serial microdilution method; format: functional; how it was run: as §4
Staphylococcus aureus [10] = assay: Antibacterial activity against Staphylococcus aureus ATCC 6538 assessed as bacterial growth inhibition measured after 18 hrs by two-fold serial microdilution method; format: functional; how it was run: as §4
HaCaT [11] = assay: Cytotoxicity against human HaCaT cells assessed as reduction in cell viability at 100 uM measured after 72 hrs by MTT assay; format: cell-based
How it was run: (§5)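 MTT viability assay on cells grown in DMEM with 10% heat-inactivated FBS, penicillin/streptomycin and 20 mM HEPES at 37 °C/5% CO2. Cells were seeded at 1×10^4 per well and allowed to adhere for 24 h, then the medium was refreshed. Compounds were added at 20–140 μM for 72 h at 37 °C, followed by MTT (0.5 mg/mL in serum-free medium) for 4 h. Untreated cells served as control. IC50 is the concentration giving 50% growth inhibition versus control.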

HaCaT [12] = assay: Cytotoxicity against human HaCaT cells assessed as reduction in cell viability measured after 72 hrs by MTT assay; format: cell-based; how it was run: as §5
[13] = system: Mycobacterium scrofulaceum; assay: Potency index, ratio of isoniazid MIC to test compound MIC for antibacterial activity against Mycobacterium scrofulaceum assessed as inhibition of microbial growth incubated for 1 week by MABA method; format: functional; conditions: time 1 weeks
Staphylococcus aureus [14] = assay: Antibacterial activity against Staphylococcus aureus NCTC 4163 assessed as bacterial growth inhibition measured after 18 hrs by two-fold serial microdilution method; format: functional; how it was run: as §4
[15] = system: Staphylococcus epidermidis; assay: Antibacterial activity against Staphylococcus epidermidis ATCC 35984/RP62A assessed as bacterial growth inhibition measured after 18 hrs by two-fold serial microdilution method; format: functional; how it was run: as §4
Pseudomonas aeruginosa [16] = assay: Antibacterial activity against Pseudomonas aeruginosa NCTC 6749 assessed as bacterial growth inhibition measured after 18 hrs by two-fold serial microdilution method; format: functional; how it was run: as §4
Klebsiella pneumoniae = assay: Antibacterial activity against Klebsiella pneumoniae ATCC 10031 assessed as bacterial growth inhibition measured after 18 hrs by two-fold serial microdilution method; format: functional; how it was run: as §4
V79 [17] = assay: Cytotoxicity against Chinese Hamster V79 cells assessed as reduction in cell viability at 100 uM measured after 72 hrs by MTT assay; format: cell-based, Cricetulus griseus; conditions: v79, 72 h; how it was run: as §5
V79 [18] = assay: Cytotoxicity against Chinese Hamster V79 cells assessed as reduction in cell viability measured after 72 hrs by MTT assay; format: cell-based; conditions: Cricetulus griseus, V79, 72 h; how it was run: as §5
[19] = system: Staphylococcus epidermidis; assay: Antibacterial activity against Staphylococcus epidermidis ATCC 1457 assessed as bacterial growth inhibition measured after 18 hrs by two-fold serial microdilution method; format: functional; how it was run: as §4
Escherichia coli = assay: Antibacterial activity against Escherichia coli ATCC 25922 assessed as bacterial growth inhibition measured after 18 hrs by two-fold serial microdilution method; format: functional; how it was run: as §4

Structure (SMILES) | MIC [1] | MIC [2] | MIC (Mycobacterium kansasii) | MIC [3] | MIC (Mycobacterium avium) | MIC [4] | MIC [5] | MIC (Mycobacterium xenopi) | MIC [6] | MIC [7] | MIC (Proteus vulgaris) | MIC [8] | MIC (Pseudomonas aeruginosa [9]) | MIC (Staphylococcus aureus [10]) | MIC (Staphylococcus aureus [14]) | MIC [15] | MIC (Pseudomonas aeruginosa [16]) | MIC (Klebsiella pneumoniae) | MIC [19] | MIC (Escherichia coli) | also measured
NNC(=O)c1ccncc1 [ISONIAZID] | 6.25 µg/mL | 0.125 µg/mL | 32 µg/mL | 0.125 µg/mL | 32 µg/mL | 6.25 µg/mL | 64 µg/mL | 64 µg/mL | 64 µg/mL | 128 µg/mL |  |  |  |  |  |  |  |  |  |  | 
COc1ccc(-n2nnnc2Nc2cccc(F)c2)cc1 |  | 8 µg/mL | 512 µg/mL | 8 µg/mL | 128 µg/mL |  | 16 µg/mL | 512 µg/mL | 64 µg/mL | 256 µg/mL | > 256 µg/mL | 32 µg/mL (≈ 112 µM) | > 256 µg/mL | 64 µg/mL (≈ 224 µM) | 128 µg/mL (≈ 449 µM) | 128 µg/mL (≈ 449 µM) | > 256 µg/mL | > 256 µg/mL | 256 µg/mL (≈ 897 µM) | > 256 µg/mL | Activity (HaCaT [11]): Non-Toxic; pIC50 (HaCaT [12]): 3.90; Ratio [13]: 4; Activity (V79 [17]): Non-Toxic; pIC50 (V79 [18]): 3.61
COc1ccc(NC(=S)Nc2ccccc2Br)cc1 | 50 µg/mL |  |  |  |  | 50 µg/mL |  |  |  |  | > 256 µg/mL | > 256 µg/mL | > 256 µg/mL | > 256 µg/mL | > 256 µg/mL | > 256 µg/mL | > 256 µg/mL | > 256 µg/mL | > 256 µg/mL | > 256 µg/mL | 
COc1ccc(NC(S)=Nc2ccc(F)cc2)cc1 | 100 µg/mL |  |  |  |  | 50 µg/mL |  |  |  |  | > 256 µg/mL | > 256 µg/mL | > 256 µg/mL | > 256 µg/mL | > 256 µg/mL | > 256 µg/mL | > 256 µg/mL | > 256 µg/mL | > 256 µg/mL | > 256 µg/mL | 
CC[C@@H](CO)NCCN[C@@H](CC)CO [ETHAMBUTOL] | < 3.1 µg/mL | 2 µg/mL |  | 2 µg/mL |  | < 3.1 µg/mL |  |  |  |  |  |  |  |  |  |  |  |  |  |  | 
COc1ccc(NC(=S)Nc2ccccc2Cl)cc1 | 25 µg/mL |  |  |  |  | 25 µg/mL |  |  |  |  | > 256 µg/mL | > 256 µg/mL | > 256 µg/mL | > 256 µg/mL | > 256 µg/mL | > 256 µg/mL | > 256 µg/mL | > 256 µg/mL | > 256 µg/mL | > 256 µg/mL | 
COc1ccc(Nc2nnnn2-c2ccccc2Cl)cc1 |  | 8 µg/mL | 256 µg/mL | 8 µg/mL | 512 µg/mL |  | 32 µg/mL | 512 µg/mL | 128 µg/mL | 128 µg/mL | 256 µg/mL (≈ 848 µM) | 64 µg/mL (≈ 212 µM) | 256 µg/mL (≈ 848 µM) | 64 µg/mL (≈ 212 µM) | 64 µg/mL (≈ 212 µM) | 64 µg/mL (≈ 212 µM) | 256 µg/mL (≈ 848 µM) | 256 µg/mL (≈ 848 µM) | 128 µg/mL (≈ 424 µM) | 256 µg/mL (≈ 848 µM) | Activity (HaCaT [11]): Non-Toxic; pIC50 (HaCaT [12]): 4.00; Activity (V79 [17]): Non-Toxic; pIC50 (V79 [18]): 3.99
COc1ccc(Nc2nnnn2-c2ccc(Cl)cc2)cc1 |  | 8 µg/mL | 512 µg/mL | 8 µg/mL | 256 µg/mL |  | 16 µg/mL | 128 µg/mL | 128 µg/mL | > 512 µg/mL | > 256 µg/mL | 256 µg/mL (≈ 848 µM) | > 256 µg/mL | > 256 µg/mL | 256 µg/mL (≈ 848 µM) | 256 µg/mL (≈ 848 µM) | > 256 µg/mL | > 256 µg/mL | > 256 µg/mL | > 256 µg/mL | Activity (HaCaT [11]): Non-Toxic; pIC50 (HaCaT [12]): 3.99; Ratio [13]: 4; Activity (V79 [17]): Non-Toxic; pIC50 (V79 [18]): 3.94
CN[C@@H]1[C@H](O[C@H]2[C@H](O[C@H]3[C@H](O)[C@@H](O)[C@H](N=C(N)N)[C@@H](O)[C@@H]3N=C(N)N)O[C@@H](C)[C@]2(O)C=O)O[C@@H](CO)[C@H](O)[C@H]1O [STREPTOMYCIN] | < 3.1 µg/mL | 1 µg/mL |  | 1 µg/mL |  | < 3.1 µg/mL |  |  |  |  |  |  |  |  |  |  |  |  |  |  | 
